Source: ChEMBL document CHEMBL4219082, “2-Arylthio-5-iodo pyrimidine derivatives as non-nucleoside HBV polymerase inhibitors” (Bioorg Med Chem, 2018)
The source made the active and inactive calls. No cut-off for these calls is given here.

Experiments:
Hepatitis B virus [1] = test: Antiviral activity against HBV infected in human HepG2.2.15 cells assessed as inhibition of viral DNA levels at 20 uM […] by qRT-PCR analysis relative to control; format: functional
Outline: (§1)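 HepG2.2.15 cells were seeded at 2×10^5 cells/mL and exposed to compound 24 h later. Compound-containing medium was renewed at 72 h and cells were kept another 72 h. After a PBS wash, intracellular HBV DNA was extracted from lysates and quantified by qRT-PCR. Line 1 gives the 50% inhibitory concentration; lines 2 and 3 test single concentrations of 10 µM and 20 µM.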

Duck hepatitis B virus [2] = test: Inhibition of DHBV DNA polymerase derived from infected duckling liver assessed as decrease in biotin-11-dUTP incorporation using poly (A)/oligo(dT)15 as template/primer at 100 uM after 1 hr by ELISA relative to control
Outline: (§2)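 Enzyme is DHBV polymerase from liver homogenate of infected ducklings. It was pelleted, and the 35% and 40% fractions of a sucrose density gradient were pooled and used at a "1/100" dilution of one liver's yield. Oligo(dT)15 primer is covalently immobilized on the plate. The mix contains 17.5 µg/ml poly(A), 8 µM dTTP, 2 µM biotin-11-dUTP, 5 mM DTT, 17 mM MgCl2, 65 µg/ml BSA, 50 mM Tris-HCl pH 8.3 and 75 mM KCl. Incubation is 1 h at 37 °C. After BSA blocking, streptavidin-alkaline phosphatase is added and PNPP signal is read after NaOH stop. Line 6 is tested at 100 µM and line 7 at 200 µM.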

[3] = Cytotoxicity against human HepG2.2.15 cells […] by MTT assay; format: cell-based, HepG2 2.2.15
Outline: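 HepG2.2.15 cells were seeded at 2×10^5 cells/mL and dosed with graded compound concentrations after 24 h. Medium with compound was refreshed at 72 h, then cells were kept a further 72 h. MTT was added for 4 h, formazan was dissolved in DMSO and absorbance read at 490 nm. The value is CC50, the concentration giving 50% cytotoxicity.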

[4] = Selectivity index, ratio of CC50 for human HepG2.2.15 cells to EC50 for HBV infected in human HepG2.2.15 cells; format: toxicity, cell-based; details: read-out: Ratio CC50/EC50
Outline: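 Selectivity index is calculated as CC50/EC50. CC50 comes from an MTT assay and EC50 from qRT-PCR of intracellular HBV DNA. Both use HepG2.2.15 cells dosed for two 72 h periods with a medium renewal between them.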

[5] = (§3) Inhibition of DHBV DNA polymerase derived from infected duckling liver assessed as decrease in biotin-11-dUTP incorporation using poly (A)/oligo(dT)15 as template/primer after 1 hr by ELISA; parameters: species or system Duck hepatitis B virus; outline: as §2
Duck hepatitis B virus [6] = test: as §3; outline: as §2
Duck hepatitis B virus [7] = test: Inhibition of DHBV DNA polymerase derived from infected duckling liver assessed as decrease in biotin-11-dUTP incorporation using poly (A)/oligo(dT)15 as template/primer at 200 uM after 1 hr by ELISA; outline: as §2
Hepatitis B virus [8] = test: Antiviral activity against HBV infected in human HepG2.2.15 cells assessed as inhibition of viral DNA levels at 10 uM after […] by qRT-PCR analysis; format: functional, organism-based; outline: as §1

Structure (SMILES)	CC50 [3] [µM]	selectivity ratio [4]	IC50 [5] [µM]	further results
COC(=O)c1ccc(CSc2nc(Cc3cc(C)cc(C)c3)cc(=O)[nH]2)cc1	–	–	–	inhibition at 20 µM (Hepatitis B virus [1]): 13.3%; inhibition (Duck hepatitis B virus [2]): 3.66%
Cc1cc(C)cc(Cc2nc(SCc3ccc(C#N)cc3)[nH]c(=O)c2I)c1	43.2	6.1	35.6	–
N#Cc1ccc(CSc2nc(C(=O)NCCCc3ccccc3)c(I)c(=O)[nH]2)cc1	> 50	> 30	> 200	–
CC(=O)c1ccc(CSc2nc(Cc3cc(C)cc(C)c3)c(I)c(=O)[nH]2)cc1	78.3	6.4	42.9	–
Nc1ccn([C@H]2CS[C@@H](CO)O2)c(=O)n1	> 100	> 164	–	–
O=C(O)P(=O)(O)O [FOSCARNET]	–	–	6.54	inhibition (Duck hepatitis B virus [6]): Dose-dependent effect
Cc1cc(C)cc(Cc2nc(SCCc3ccc([N+](=O)[O-])cc3)[nH]c(=O)c2I)c1	66.6	6.8	71.9	–
CN1CCN(C(=O)c2nc(SCc3ccc(C#N)cc3)[nH]c(=O)c2I)CC1	> 100	> 38	–	inhibition (Duck hepatitis B virus [7]): inactive
N#Cc1ccc(CSc2nc(Cn3nnc4ccccc43)c(I)c(=O)[nH]2)cc1	–	–	128	inhibition (Hepatitis B virus [8]): inactive
O=c1[nH]c(SCc2ccc([N+](=O)[O-])cc2)nc(Cn2nnc3ccccc32)c1I	–	–	104	inhibition (Hepatitis B virus [8]): inactive
O=c1cc(Cc2cc(F)cc(F)c2)nc(SCc2ccc([N+](=O)[O-])cc2)[nH]1	–	–	–	inhibition at 20 µM (Hepatitis B virus [1]): 32.9%; inhibition (Duck hepatitis B virus [2]): 16.1%
N#Cc1ccc(CSc2nc(C(=O)N3CCCc4ccccc43)c(I)c(=O)[nH]2)cc1	> 100	> 62	> 200	–
N#Cc1ccc(CSc2nc(CN3CCc4ccccc4C3)c(I)c(=O)[nH]2)cc1	–	–	60.5	–
O=c1[nH]c(SCc2ccc([N+](=O)[O-])cc2)nc(Cc2cc(F)cc(F)c2)c1I	> 100	> 16	29.5	–
O=c1[nH]c(SCc2ccc([N+](=O)[O-])cc2)nc(Cc2ccccc2)c1I	52.7	7	42.8	–
Cc1cc(C)cc(Cc2nc(SCCOc3ccc([N+](=O)[O-])cc3)[nH]c(=O)c2I)c1	96.6	14	56	–
N#Cc1ccc(CSc2nc(CN3CCCCC3)c(I)c(=O)[nH]2)cc1	–	–	–	inhibition (Hepatitis B virus [8]): inactive; inhibition (Duck hepatitis B virus [7]): inactive
Cc1cc(C)cc(Cc2nc(SCc3ccc([N+](=O)[O-])cc3)[nH]c(=O)c2I)c1	39	5.9	33	–
COC(=O)c1ccc(CSc2nc(Cc3cc(C)cc(C)c3)c(I)c(=O)[nH]2)cc1	64.8	5	38.8	–
